Source: ChEMBL document CHEMBL1159072, “Side chain SAR of bicyclic beta-lactamase inhibitors (BLIs). 1. Discovery of a class C BLI for combination with imipinem” (Bioorg Med Chem Lett, 2010)

How the values were obtained:
[1] = target: Beta-lactamase (Pseudomonas aeruginosa (strain ATCC 15692 / PAO1 / 1C / PRS 101 / LMG12228)) (UniProt P24735); test: Inhibition of Pseudomonas aeruginosa CL5701 beta lactamase AmpC assessed as concentration required to reduce imipenem MIC
Beta-lactamase = Beta-lactamase (Pseudomonas aeruginosa (strain ATCC 15692 / PAO1 / 1C / PRS 101 / LMG12228), UniProt P24735); test: Inhibition of Pseudomonas aeruginosa beta lactamase AmpC by spectrophotometry
How it was run: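 Nitrocefin hydrolysis by P. aeruginosa AmpC, enzyme and substrate in 100 mM KH2PO4 pH 7 with 0.005% BSA. Inhibitor serially diluted from DMSO and preincubated with AmpC 40 min at room temperature. Substrate then added for a further 40 min, quenched with 2.5 N acetic acid, absorbance read at 492 nm. IC50 taken from semi-log plots of inhibition versus concentration.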

Pseudomonas aeruginosa [2] = test: Antimicrobial activity against Pseudomonas aeruginosa CL5701 infected in mouse spleen assessed as reduction in colony forming unit at 2.5 mg/kg qid for 1 hr administered after 1.25 hrs of infusion; format: functional
How it was run: (§1)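 In vivo P. aeruginosa CL5701 infection: imipenem/cilastatin 2.5 mpk given with the BLI at 2.35 or 4.7 mpk, by 1.25 h infusion QID for 1 day. Bacterial CFU counted in the spleen and expressed as log reduction relative to imipenem/cilastatin alone.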

Pseudomonas aeruginosa [3] = test: Antimicrobial activity against Pseudomonas aeruginosa CL5701 infected in mouse spleen assessed as reduction in colony forming unit at 2.35 mg/kg qid for 1 hr administered after 1.25 hrs of infusion; format: functional; how it was run: as §1
Pseudomonas aeruginosa [4] = test: Antimicrobial activity against Pseudomonas aeruginosa CL5701 infected in mouse spleen assessed as reduction in colony forming unit at 4.7 mg/kg qid for 1 hr administered after 1.25 hrs of infusion; format: functional; how it was run: as §1

Sequence of Beta-lactamase (P24735 whole entry): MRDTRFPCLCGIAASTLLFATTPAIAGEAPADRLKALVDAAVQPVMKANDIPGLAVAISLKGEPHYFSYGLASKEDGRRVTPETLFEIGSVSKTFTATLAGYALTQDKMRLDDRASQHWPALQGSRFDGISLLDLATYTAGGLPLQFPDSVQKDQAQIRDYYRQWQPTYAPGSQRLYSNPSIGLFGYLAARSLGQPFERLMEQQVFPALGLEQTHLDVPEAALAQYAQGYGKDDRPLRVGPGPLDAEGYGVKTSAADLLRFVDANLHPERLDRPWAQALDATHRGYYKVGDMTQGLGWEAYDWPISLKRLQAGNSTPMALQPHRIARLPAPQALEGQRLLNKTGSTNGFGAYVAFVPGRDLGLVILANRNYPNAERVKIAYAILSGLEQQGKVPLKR
Sequence of Beta-lactamase (Pseudomonas aeruginosa (strain ATCC 15692 / PAO1 / 1C / PRS 101 / LMG12228)) (P24735 27-397 limits assumed): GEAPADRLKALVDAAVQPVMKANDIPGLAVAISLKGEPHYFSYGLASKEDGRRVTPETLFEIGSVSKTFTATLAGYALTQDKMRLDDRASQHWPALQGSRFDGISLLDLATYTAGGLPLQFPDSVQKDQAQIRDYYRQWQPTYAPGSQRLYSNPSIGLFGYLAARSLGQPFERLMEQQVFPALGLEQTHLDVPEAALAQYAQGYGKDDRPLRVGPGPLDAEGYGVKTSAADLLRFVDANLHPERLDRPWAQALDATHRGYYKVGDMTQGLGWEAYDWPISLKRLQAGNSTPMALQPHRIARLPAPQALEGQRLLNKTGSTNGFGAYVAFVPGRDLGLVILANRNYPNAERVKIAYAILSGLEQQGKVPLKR

| SMILES | Activity [1] [µM] | IC50 (Beta-lactamase) [µM] | also measured |
| --- | --- | --- | --- |
| O=C(N[C@H]1CCCNCC1)N1CC[C@@H]2[C@H]1C(=O)N2S(=O)(=O)O | 9.4 | 1 | log10cfu (Pseudomonas aeruginosa [2]): 4.6; log10cfu (Pseudomonas aeruginosa [3]): 4.6 |
| O=C(NC1CCCCNCC1)N1CC[C@@H]2[C@H]1C(=O)N2S(=O)(=O)O (stereo in doubt; 12) | > 100 | – | – |
| O=C(N[C@@H]1CNCCOC1)N1CC[C@@H]2[C@H]1C(=O)N2S(=O)(=O)O | 25 | – | – |
| O=C(NC1CCCCNCC1)N1CC[C@@H]2[C@H]1C(=O)N2S(=O)(=O)O (single isomer, unassigned) | 12.5 | – | – |
| O=C(N[C@H]1CCCCNC1)N1CC[C@@H]2[C@H]1C(=O)N2S(=O)(=O)O | 50 | 1.9 | – |
| O=C(NC1CCNCC1)N1CC[C@@H]2[C@H]1C(=O)N2S(=O)(=O)O | 21 | – | log10cfu (Pseudomonas aeruginosa [4]): 4.7 |
| O=C1NCCCC[C@@H]1NC(=O)N1CC[C@@H]2[C@H]1C(=O)N2S(=O)(=O)O | > 100 | 0.8 | – |
| O=C(NC1CCCCCC1)N1CC[C@@H]2[C@H]1C(=O)N2S(=O)(=O)O | > 100 | – | – |
| O=C(N[C@H]1CNCCOC1)N1CC[C@@H]2[C@H]1C(=O)N2S(=O)(=O)O | 50 | – | – |
| O=C(NC1CNCCNC1)N1CC[C@@H]2[C@H]1C(=O)N2S(=O)(=O)O | 100 | 17 | – |

Further lines, with some results ahead:

| Activity [1] [µM] | IC50 (Beta-lactamase) [µM] | SMILES | also measured |
| --- | --- | --- | --- |
| > 100 | – | O=C(NC1CCCCNCCC1)N1CC[C@@H]2[C@H]1C(=O)N2S(=O)(=O)O (stereo in doubt; 13) [listing 1 of 2 here] | – |
| 25 | 3.4 | O=C(NC1CCCNCCC1)N1CC[C@@H]2[C@H]1C(=O)N2S(=O)(=O)O | – |
| > 100 | – | O=C(NC1CCCCNCCC1)N1CC[C@@H]2[C@H]1C(=O)N2S(=O)(=O)O (stereo in doubt; 14) [listing 1 of 2 here] | – |
| – | 4 | O=C(NC1CCCCNCCC1)N1CC[C@@H]2[C@H]1C(=O)N2S(=O)(=O)O (stereo in doubt; 13) [listing 2 of 2 here] | – |
| 25 | – | O=C(N[C@@H]1CCCNCC1)N1CC[C@@H]2[C@H]1C(=O)N2S(=O)(=O)O | – |
| – | 5 | O=C(NC1CCCCNCCC1)N1CC[C@@H]2[C@H]1C(=O)N2S(=O)(=O)O (stereo in doubt; 14) [listing 2 of 2 here] | – |
